The text below walks through data of ChEMBL document CHEMBL3046278, “Design, synthesis and antifungal/insecticidal evaluation of novel cinnamide derivatives” (2011).

Each structure is given as a SMILES string. Converted amounts (≈) assume the structure as drawn.

Type in all cases: functional
The subject of assay [1] is Colletotrichum lindemuthianum. The assay is described as follows: Antifungal activity against Colletotrichum lindemuthianum assessed as inhibition of mycelium growth at 50 ug/ml relative to control. An outline of the steps:
(§1)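 Mycelial growth inhibition on mycelial disks, compared with untreated control, using colony diameters: (control − treatment)/(control − disk diameter) × 100. Run twice, four replicates each.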

The test system of assay [2] is Sclerotinia sclerotiorum. Description: Antifungal activity against Sclerotinia sclerotiorum assessed as inhibition of mycelium growth at 50 ug/ml relative to control. The method, boiled down: as §1
In assay [3] the test system is Bursaphelenchus xylophilus. The assay is described as follows: Nematicidal activity against Bursaphelenchus xylophilus assessed as mortality at 200 mg/L after 24 hr relative to control. An outline of the steps:
(§2)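 Compounds dissolved in acetone and diluted with distilled water to a 200 mg L-1 working solution. Distilled water served as blank, triplicate. Mortality counted at 24, 48 and 72 h, then corrected against the negative control with Abbott's formula.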

Assay [4] deals with Botrytis cinerea. Description: Antifungal activity against Botryotinia fuckeliana assessed as inhibition of mycelium growth at 50 ug/ml relative to control. The method, boiled down:
as §1

Assay [5] concerns Bursaphelenchus xylophilus. Description: Nematicidal activity against Bursaphelenchus xylophilus assessed as mortality after 48 hr. Particulars: read-out: LD50 (the source's name).
In assay [6] the test system is Bursaphelenchus xylophilus. The assay is described as follows: Nematicidal activity against Bursaphelenchus xylophilus assessed as mortality after 24 hr. Particulars: read-out: LD50 (the source's name).
The subject of assay [7] is Bursaphelenchus xylophilus. The assay is described as follows: Nematicidal activity against Bursaphelenchus xylophilus assessed as mortality after 72 hr. The settings on record: read-out: LD50 (the source's name).
In assay [8] the test system is Rhizoctonia solani. The assay is described as follows: Antifungal activity against Rhizoctonia solani assessed as inhibition of mycelium growth at 50 ug/ml relative to control. The method, boiled down: as §1
The subject of assay [9] is Bursaphelenchus xylophilus. The assay is described as follows: Nematicidal activity against Bursaphelenchus xylophilus assessed as mortality at 200 mg/L after 72 hr relative to control. The method, boiled down: as §2
Assay [10] relates to Cytospora mali. The assay is described as follows: Antifungal activity against Valsa mali assessed as inhibition of mycelium growth at 50 ug/ml relative to control. An outline of the steps: as §1
Assay [11] has as its system Phytophthora nicotianae. Description: Antifungal activity against Phytophthora parasitica assessed as inhibition of mycelium growth at 50 ug/ml relative to control. An outline of the steps: as §1
Assay [12] has as its system Bursaphelenchus xylophilus. The assay is described as follows: Nematicidal activity against Bursaphelenchus xylophilus assessed as mortality at 200 mg/L after 48 hr relative to control. The method, boiled down:
as §2

As to `CCc1ccc(/C(=C/C(=O)NCCc2ccccc2)c2ccnc(Cl)c2)cc1`, the inhibition at 50 µg/mL in assay [1] came out at 34.3%; in assay [2], 44%; in assay [4], 50%; in assay [8], 22.4%; in assay [10], 20%; in [11], 26.8%. For the same compound, the Activity worked out at 17.95% in assay [3], 67.87% in [9] and 26.29% in [12]. Further, the LC50 came to 174 µg/mL (≈ 445 µM) in [5], 301 µg/mL (≈ 769 µM) in assay [6] and 114 µg/mL (≈ 291 µM) in assay [7].

For the compound `Cc1ccc(/C(=C/C(=O)NCCc2ccccc2)c2ccnc(Cl)c2)cc1C`, the inhibition at 50 µg/mL in assay [1] was found to be 56%; in [2] it was 72%; in assay [4], 67%; in assay [8], 76.8%; in [10], 52%; in [11], 1.61%. Further, the Activity is 14.73% in [3], 45.15% in assay [9] and 21.49% in assay [12]. The LC50 in [5] was 315 µg/mL (≈ 805 µM); in assay [6], 430 µg/mL (≈ 1100 µM); in assay [7], 252 µg/mL (≈ 646 µM).

Take `Cc1ccc(/C(=C/C(=O)NCCc2ccc(O)cc2)c2ccncc2)cc1C`: the inhibition at 50 µg/mL in assay [1] is 38.8%; in assay [2] it was 27%; in assay [4], 64%; in [8], 16.1%; in assay [10], -2.3%; in assay [11], 14.5%. Besides, the Activity in [3] worked out at 11.86%; in assay [9], 32.22%; in assay [12] it was 22.6%.

In the case of `Cc1ccc(/C(=C/C(=O)NCCc2ccccc2)c2ccnc(Cl)c2)c(C)c1`, the inhibition at 50 µg/mL in assay [1] is 47%; in assay [2], 24%; in assay [4], 43%; in [8], 4.52%; in [10], 31%; in assay [11] it was 11.3%. Moreover, the Activity turned out to be 22.97% in assay [3], 27.91% in assay [9] and 24.44% in assay [12].

With `Cc1ccc(/C(=C/C(=O)NCCc2ccc(O)cc2)c2ccnc(Cl)c2)c(C)c1`, the inhibition at 50 µg/mL is 21.6% in assay [1]; 27% in assay [2]; 38% in assay [4]; 13.6% in assay [8]; 26% in [10]; -25% in assay [11]. Moreover, the Activity in assay [3] is listed as 12.22%; in [9], 54.16%; in assay [12], 44.71%.

Take `COc1ccc(CCNC(=O)/C=C(/c2ccc(C)cc2)c2ccnc(Cl)c2)cc1OC`: the inhibition at 50 µg/mL in [1] was 55.2%; in assay [2], 42%; in assay [4] it was 59%; in [8] it was 82.6%; in assay [10] it was 42%; in [11] it was 0%. Moreover, the Activity in [3] came to 13.29%; in assay [9], 43.97%; in assay [12] it was 38.45%. Besides, the LC50 turned out to be 178 µg/mL (≈ 409 µM) in assay [5], 305 µg/mL (≈ 699 µM) in [6] and 126 µg/mL (≈ 289 µM) in assay [7].

In the case of `COc1ccc(/C(=C/C(=O)NCCc2ccccc2)c2ccnc(Cl)c2)cc1`, the inhibition at 50 µg/mL in [1] was 43.3%; in assay [2], 42%; in assay [4], 55%; in [8] it was 13.6%; in [10], -6.3%; in assay [11], -2.42%. The Activity in assay [3] turned out to be 13.65%; in [9], 42.01%; in assay [12] it was 38.82%.

In the case of `Cc1ccc(/C(=C/C(=O)NCCc2ccccc2)c2ccncc2)cc1`, the inhibition at 50 µg/mL was 32.8% in [1]; 16% in assay [2]; 43% in [4]; 15.5% in assay [8]; 36% in assay [10]; -17.7% in assay [11]. Also, the Activity in [3] is on record as 9.34%; in [9], 18.11%; in assay [12] it was 14.86%.

Take `CC(C)(C)c1ccc(/C(=C/C(=O)NCCc2ccc(O)cc2)c2ccnc(Cl)c2)cc1`: the inhibition at 50 µg/mL was 39.5% in assay [1]; 29% in assay [2]; 50% in assay [4]; 9.03% in [8]; -7.8% in [10]; -13.7% in assay [11]. The Activity is given as 21.17% in [3], 31.44% in assay [9] and 27.76% in assay [12].

`CCc1ccc(/C(=C/C(=O)NCCc2ccc(O)cc2)c2ccnc(Cl)c2)cc1`: the inhibition at 50 µg/mL came out at 24.6% in assay [1]; 17% in [2]; 37% in [4]; 67.7% in assay [8]; 24% in assay [10]; 28.2% in assay [11]. Besides, the results for the Activity in assay [3], in assay [9] and in assay [12] were 14.73%, 43.97% and 33.6%, respectively.

Consider `CCc1ccc(/C(=C/C(=O)NCCc2ccccc2)c2ccncc2)cc1`, for which the inhibition at 50 µg/mL in assay [1] was found to be 37.3%; in assay [2], 45%; in assay [4], 48%; in [8] it was 9.68%; in assay [10] it was 30%; in assay [11], 5.65%. For the same compound, the Activity in assay [3] is recorded as 7.56%; in [9] it was 8.71%; in assay [12] it was 8.23%.

Turning to `Cc1ccc(/C(=C/C(=O)NCCc2ccccc2)c2ccncc2)cc1C`, the inhibition at 50 µg/mL was 17.2% in [1]; 2.7% in assay [2]; 15% in assay [4]; 3.87% in assay [8]; 18% in [10]; -9.68% in [11]. Also, the Activity in assay [3] is on record as 28.7%; in assay [9] it was 49.07%; in assay [12], 47.67%.

Turning to `CN(/C=C\c1ccccc1)C(=O)/C=C/c1ccccc1` [LANSIUMAMIDE B], the Activity in assay [3], in assay [9] and in assay [12] was 100% each time. In addition, the LC50 came out at 6.36 µg/mL (≈ 24.2 µM) in assay [5], 8.38 µg/mL (≈ 31.8 µM) in [6] and 5.38 µg/mL (≈ 20.4 µM) in [7].

As to `Cc1ccc(/C(=C/C(=O)NCCc2ccc(O)cc2)c2ccnc(Cl)c2)cc1C`, the inhibition at 50 µg/mL in [1] was 35.8%; in assay [2], 44%; in assay [4], 54%; in [8], 91%; in assay [10], -6.3%; in assay [11] it was -18.5%. Also, the Activity in assay [3] worked out at 3.97%; in assay [9], 23.99%; in assay [12], 14.86%.

Regarding `COc1ccc(CCNC(=O)/C=C(\c2ccnc(Cl)c2)c2ccc(C)cc2C)cc1OC`, the inhibition at 50 µg/mL in assay [1] is 42.5%; in assay [2] it was 68%; in assay [4], 40%; in [8], 35.5%; in assay [10], 29%; in assay [11], 22.6%. For the same compound, the Activity in [3] came to 19.02%; in assay [9], 38.09%; in assay [12], 34.02%.
